In paper PMC9720105 (Redox Biology, 2022):
One block for each compound: values may come before it.

What was measured:
[1] = target: recombinant KEAP1-Kelch domain (Homo sapiens, UniProt Q14145); assay: biochemical; format: binding; conditions: for reduction in KEAP1 binding affinity compared to inhibitor 2: HTRF biochemical assay
[2] = target: KEAP1 in HEK293T cells (Homo sapiens, UniProt Q14145); assay: KEAP1 degradation in HEK293T cells; format: cell-based; conditions: HEK293T cells; for KEAP1 degradation efficiency: three lower concentrations, 5 and 24 h; for KEAP1 degradation / expression: 48 h
[3] = tested on: NRF2 downstream targets, NQO1 and HO-1; assay: NQO1 and HO-1 protein levels in HEK293T and HCA7 cell lines; format: cell-based; conditions: 48 h
Method in brief: (§1)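 HEK293T, HCA7 and A549 cells were grown in DMEM with 10% FBS and pen/strep; BEAS-2B in LHC-9 with pen/strep; all at 37 °C, 10% CO₂. Cells were exposed to test compound for 48 h, lysed, run on 4–12% SDS-PAGE and transferred to nitrocellulose. Blocking was 5% skim milk for 1 h at RT. Probes were anti-KEAP1, CRBN, NQO1 or HO-1, with HRP anti-β-actin loading control and HRP secondaries. Blots represent 3 independent experiments.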

[4] = target: KEAP1 in HCA7 cells (Homo sapiens, UniProt Q14145); assay: KEAP1 degradation in HCA7 cells; format: cell-based; conditions: 48 h
Method in brief: as §1

Sequence of KEAP1 in HEK293T cells (Q14145 whole entry): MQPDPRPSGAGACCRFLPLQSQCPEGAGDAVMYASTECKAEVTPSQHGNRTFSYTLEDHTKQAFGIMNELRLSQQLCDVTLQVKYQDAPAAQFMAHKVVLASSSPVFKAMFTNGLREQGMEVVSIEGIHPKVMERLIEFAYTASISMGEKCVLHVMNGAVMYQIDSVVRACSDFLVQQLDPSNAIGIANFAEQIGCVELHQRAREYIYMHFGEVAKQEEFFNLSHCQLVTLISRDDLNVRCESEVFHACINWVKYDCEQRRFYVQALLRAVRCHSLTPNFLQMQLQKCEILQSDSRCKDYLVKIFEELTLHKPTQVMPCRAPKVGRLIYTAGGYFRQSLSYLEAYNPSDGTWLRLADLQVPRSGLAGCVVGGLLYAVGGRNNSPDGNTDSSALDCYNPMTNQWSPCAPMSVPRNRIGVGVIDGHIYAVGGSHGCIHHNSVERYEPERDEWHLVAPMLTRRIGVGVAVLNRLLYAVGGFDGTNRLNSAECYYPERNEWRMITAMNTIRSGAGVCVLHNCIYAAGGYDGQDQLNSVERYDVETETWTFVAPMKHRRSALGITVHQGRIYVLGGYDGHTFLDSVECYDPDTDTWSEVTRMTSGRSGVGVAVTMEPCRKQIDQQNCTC
Sequence of recombinant KEAP1-Kelch domain (Q14145 312-624): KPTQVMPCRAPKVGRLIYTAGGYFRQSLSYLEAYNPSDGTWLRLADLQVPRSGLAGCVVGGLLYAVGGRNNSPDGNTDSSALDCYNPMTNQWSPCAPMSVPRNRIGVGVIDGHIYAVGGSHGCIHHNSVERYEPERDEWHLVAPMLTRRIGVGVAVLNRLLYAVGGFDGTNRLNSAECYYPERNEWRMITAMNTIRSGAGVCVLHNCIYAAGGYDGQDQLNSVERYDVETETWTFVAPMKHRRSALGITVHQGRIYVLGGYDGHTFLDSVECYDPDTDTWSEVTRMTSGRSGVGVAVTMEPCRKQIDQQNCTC
Sequence of KEAP1 in HCA7 cells (Q14145 whole entry): as the sequence (Q14145 whole entry) above

IC50 [1]: 147 nM
SMILES: Cc1ccc(C(CC(=O)O)c2cc(OCCNC(=O)COc3cccc4c3C(=O)N(C3CCC(=O)NC3=O)C4=O)c3c(c2)nnn3C)cc1CN1C[C@@H](C)Oc2ccccc2S1(=O)=O (stereo partly drawn) [Compound 6, 3-(7-(2-(2-((2-(2,6-Dioxopiperidin-3-yl)-1,3-dioxoisoindolin-4-yl)oxy)acetamido)ethoxy)-1-methyl-1H-benzo[d][1,2,3]triazol-5-yl)-3-(4-methyl-3-(((R)-4-methyl-1,1-dioxido-3,4-dihydro-2H-benzo[b][1,4,5]oxathiazepin-2-yl)methyl)phenyl)propanoic acid]

IC50 [1]: 143 nM
SMILES: Cc1ccc(C(CC(=O)O)c2cc(OCCCNC(=O)COc3cccc4c3C(=O)N(C3CCC(=O)NC3=O)C4=O)c3c(c2)nnn3C)cc1CN1C[C@@H](C)Oc2ccccc2S1(=O)=O (stereo partly drawn) [Compound 7, 3-(7-(3-(2-((2-(2,6-Dioxopiperidin-3-yl)-1,3-dioxoisoindolin-4-yl)oxy)acetamido)propoxy)-1-methyl-1H-benzo[d][1,2,3]triazol-5-yl)-3-(4-methyl-3-(((R)-4-methyl-1,1-dioxido-3,4-dihydro-2H-benzo[b][1,4,5]oxathiazepin-2-yl)methyl)phenyl)propanoic acid]

IC50 [1]: 86 nM
SMILES: Cc1ccc(C(CC(=O)O)c2cc(OCCCCCNC(=O)COc3cccc4c3C(=O)N(C3CCC(=O)NC3=O)C4=O)c3c(c2)nnn3C)cc1CN1C[C@@H](C)Oc2ccccc2S1(=O)=O (stereo partly drawn) [Compound 9, 3-(7-((5-(2-((2-(2,6-Dioxopiperidin-3-yl)-1,3-dioxoisoindolin-4-yl)oxy)acetamido)pentyl)oxy)-1-methyl-1H-benzo[d][1,2,3]triazol-5-yl)-3-(4-methyl-3-(((R)-4-methyl-1,1-dioxido-3,4-dihydro-2H-benzo[b][1,4,5]oxathiazepin-2-yl)methyl)phenyl)propanoic acid]

IC50 [1]: 127 nM
KEAP1 degradation efficiency [2]: most efficient at degrading KEAP1
SMILES: Cc1ccc(C(CC(=O)O)c2cc(OCCCCCCNC(=O)COc3cccc4c3C(=O)N(C3CCC(=O)NC3=O)C4=O)c3c(c2)nnn3C)cc1CN1C[C@@H](C)Oc2ccccc2S1(=O)=O (stereo partly drawn) [Compound 10, 3-(7-((6-(2-((2-(2,6-Dioxopiperidin-3-yl)-1,3-dioxoisoindolin-4-yl)oxy)acetamido)hexyl)oxy)-1-methyl-1H-benzo[d][1,2,3]triazol-5-yl)-3-(4-methyl-3-(((R)-4-methyl-1,1-dioxido-3,4-dihydro-2H-benzo[b][1,4,5]oxathiazepin-2-yl)methyl)phenyl)propanoic acid]

IC50 [1]: 120 nM
SMILES: Cc1ccc(C(CC(=O)O)c2cc(OCCOCCOCCNc3cccc4c3C(=O)N(C3CCC(=O)NC3=O)C4=O)c3c(c2)nnn3C)cc1CN1C[C@@H](C)Oc2ccccc2S1(=O)=O (stereo partly drawn) [Compound 11, 3-(7-(2-(2-(2-((2-(2,6-Dioxopiperidin-3-yl)-1,3-dioxoisoindolin-4-yl)amino)ethoxy)ethoxy)ethoxy)-1-methyl-1H-benzo[d][1,2,3]triazol-5-yl)-3-(4-methyl-3-(((R)-4-methyl-1,1-dioxido-3,4-dihydro-2H-benzo[b][1,4,5]oxathiazepin-2-yl)methyl)phenyl)propanoic acid]

IC50 [1]: 563 nM
reduction in KEAP1 binding affinity compared to inhibitor 2 [1]: greater than 3 fold
SMILES: Cc1ccc(C(CC(=O)O)c2cc(OCCOCCOCCNC(=O)COc3cccc4c3C(=O)N(C3CCC(=O)NC3=O)C4=O)c3c(c2)nnn3C)cc1CN1C[C@@H](C)Oc2ccccc2S1(=O)=O (stereo partly drawn) [Compound 12, 3-(7-(2-(2-(2-(2-((2-(2,6-Dioxopiperidin-3-yl)-1,3-dioxoisoindolin-4-yl)oxy)acetamido)ethoxy)ethoxy)ethoxy)-1-methyl-1H-benzo[d][1,2,3]triazol-5-yl)-3-(4-methyl-3-(((R)-4-methyl-1,1-dioxido-3,4-dihydro-2H-benzo[b][1,4,5]oxathiazepin-2-yl)methyl)phenyl)propanoic acid]

KEAP1 degradation / expression [2]: no impact
KEAP1 degradation / expression [4]: no impact
SMILES: Cc1ccc(C(CC(=O)OC(C)(C)C)c2cc(OCCCCCCCNc3cccc4c3C(=O)N(C3CCC(=O)NC3=O)C4=O)c3c(c2)nnn3C)cc1CN1C[C@@H](C)Oc2ccccc2S1(=O)=O (stereo partly drawn) [Compound 16, tert-Butyl 3-(7-((7-((2-(2,6-Dioxopiperidin-3-yl)-1,3-dioxoisoindolin-4-yl)amino)heptyl)oxy)-1-methyl-1H-benzo[d][1,2,3]triazol-5-yl)-3-(4-methyl-3-(((R)-4-methyl-1,1-dioxido-3,4-dihydro-2H-benzo[b][1,4,5]oxathiazepin-2-yl)methyl)phenyl)propanoate]
HO-1 protein expression [3]: no impact
NQO1 protein expression [3]: no impact

KEAP1 degradation / expression [2]: no impact
KEAP1 degradation / expression [4]: no impact
SMILES: COc1cc(C(CC(=O)OC(C)(C)C)c2ccc(C)c(CN3C[C@@H](C)Oc4ccccc4S3(=O)=O)c2)cc2nnn(C)c12 (stereo partly drawn) [Compound 17, tert-Butyl 3-(7-methoxy-1-methyl-1H-benzo[d][1,2,3]triazol-5-yl)-3-(4-methyl-3-(((R)-4-methyl-1,1-dioxido-3,4-dihydro-2H-benzo[b][1,4,5]oxathiazepin-2-yl)methyl)phenyl)propanoate]
HO-1 protein expression [3]: no impact
NQO1 protein expression [3]: no impact

Continued, compound first:

SMILES: Cc1ccc(C(CC(=O)O)c2cc(OCCNc3cccc4c3C(=O)N(C3CCC(=O)NC3=O)C4=O)c3c(c2)nnn3C)cc1CN1C[C@@H](C)Oc2ccccc2S1(=O)=O (stereo partly drawn) [Compound 3, 3-(7-(2-((2-(2,6-Dioxopiperidin-3-yl)-1,3-dioxoisoindolin-4-yl)amino)ethoxy)-1-methyl-1H-benzo[d][1,2,3]triazol-5-yl)-3-(4-methyl-3-(((R)-4-methyl-1,1-dioxido-3,4-dihydro-2H-benzo[b][1,4,5]oxathiazepin-2-yl)methyl)phenyl)propanoic acid]
IC50 [1]: 150 nM

SMILES: Cc1ccc(C(CC(=O)O)c2cc(OCCCNc3cccc4c3C(=O)N(C3CCC(=O)NC3=O)C4=O)c3c(c2)nnn3C)cc1CN1C[C@@H](C)Oc2ccccc2S1(=O)=O (stereo partly drawn) [Compound 4, 3-(7-(3-((2-(2,6-Dioxopiperidin-3-yl)-1,3-dioxoisoindolin-4-yl)amino)propoxy)-1-methyl-1H-benzo[d][1,2,3]triazol-5-yl)-3-(4-methyl-3-(((R)-4-methyl-1,1-dioxido-3,4-dihydro-2H-benzo[b][1,4,5]oxathiazepin-2-yl)methyl)phenyl)propanoic acid]
IC50 [1]: 267 nM
reduction in KEAP1 binding affinity compared to inhibitor 2 [1]: greater than 3 fold

SMILES: Cc1ccc(C(CC(=O)O)c2cc(OC(=O)CCCOc3cccc4c3C(=O)N(C3CCC(=O)NC3=O)C4=O)c3c(c2)nnn3C)cc1CN1C[C@@H](C)Oc2ccccc2S1(=O)=O (stereo partly drawn) [Compound 5, 3-(7-((4-((2-(2,6-Dioxopiperidin-3-yl)-1,3-dioxoisoindolin-4-yl)oxy)butanoyl)oxy)-1-methyl-1H-benzo[d][1,2,3]triazol-5-yl)-3-(4-methyl-3-(((R)-4-methyl-1,1-dioxido-3,4-dihydro-2H-benzo[b][1,4,5]oxathiazepin-2-yl)methyl)phenyl)propanoic acid]
reduction in KEAP1 binding affinity compared to inhibitor 2 [1]: greater than 3 fold

SMILES: Cc1ccc(C(CC(=O)O)c2cc(OCCCCNC(=O)COc3cccc4c3C(=O)N(C3CCC(=O)NC3=O)C4=O)c3c(c2)nnn3C)cc1CN1C[C@@H](C)Oc2ccccc2S1(=O)=O (stereo partly drawn) [Compound 8, 3-(7-(4-(2-((2-(2,6-Dioxopiperidin-3-yl)-1,3-dioxoisoindolin-4-yl)oxy)acetamido)butoxy)-1-methyl-1H-benzo[d][1,2,3]triazol-5-yl)-3-(4-methyl-3-(((R)-4-methyl-1,1-dioxido-3,4-dihydro-2H-benzo[b][1,4,5]oxathiazepin-2-yl)methyl)phenyl)propanoic acid]
IC50 [1]: 66 nM
KEAP1 degradation at longer time points ([2]; 48 h and 72 h, comparison of 8 and 14): less effective at longer time points of 48 h and 72 h
KEAP1 degradation efficiency [2]: most efficient at degrading KEAP1

SMILES: Cc1ccc(C(CC(=O)O)c2cc(OCCCCCCCNc3cccc4c3C(=O)N(C3CCC(=O)N(C)C3=O)C4=O)c3c(c2)nnn3C)cc1CN1C[C@@H](C)Oc2ccccc2S1(=O)=O (stereo partly drawn) [Compound 15, 3-(4-Methyl-3-(((R)-4-methyl-1,1-dioxido-3,4-dihydro-2H-benzo[b][1,4,5]oxathiazepin-2-yl)methyl)phenyl)-3-(1-methyl-7-((7-((2-(1-methyl-2,6-dioxopiperidin-3-yl)-1,3-dioxoisoindolin-4-yl)amino)heptyl)oxy)-1H-benzo[d][1,2,3]triazol-5-yl)propanoic acid]
HO-1 protein expression [3]: but not HO-1
NQO1 protein expression [3]: upregulated

SMILES: C[S+]([O-])CCCCN=C=S (stereo not drawn) [sulforaphane, reference compound]
HO-1 protein expression [3]: but not HO-1
NQO1 protein expression [3]: upregulated
